Laboratory results reported in ChEMBL document CHEMBL1126868, “Inhibitors of blood platelet cAMP phosphodiesterase. 4. Structural variation of the side-chain terminus of water-soluble 1,3-dihydro-2H-imidazo[4,5-b]quinolin-2-one derivatives” (J Med Chem, 1993).

Key:
[1] = Aqueous solubility; assay type: physicochemical; conditions: read-out: S
Procedure, shortened: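 A 10-mg sample was placed in 0.5 mL water and diluted stepwise up to 10 mL, or until it dissolved. Solubility is reported in mg/mL.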

Homo sapiens [2] = organism: Homo sapiens; assay: Inhibition of human platelet aggregation induced by ADP after 3 min incubation with platelet rich plasma; assay type: functional; conditions: 0.05 h
Procedure, shortened: (§1)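 Human platelet-rich plasma was preincubated with drug for 3 min (standard) or 15 min, then aggregation was induced with 5.86 μM ADP. Aggregation at a range of drug concentrations was compared with vehicle-treated controls, and IC50 was taken from dose-response curves. Values are single, duplicate or triplicate (with SD) determinations.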

[3] = % metabolized in monkey S-9 after 2 hours (10 ug/ml); assay type: ADME; conditions: simiiformes, monkey S-9 fraction; read-out: Activity
Procedure, shortened: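 Monkey liver homogenised at 0 °C in 3 volumes isotonic KCl (0.05 M phosphate, pH 7.4), spun 9000g 30 min to give S-9. Triplicate incubations at 37 °C for 2 h with cofactor mix (glucose-6-phosphate, NADP, nicotinamide, MgCl2), final drug 1 or 10 μg/mL. Parent measured by fluorescence HPLC after MeOH protein precipitation; % metabolized = 100% minus % remaining at 2 h versus t=0.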

[4] = half-life (t1/2 min); assay type: ADME
Procedure, shortened: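 Same monkey liver S-9 incubation (37 °C, final drug 1 or 10 μg/mL, triplicate). Aliquots taken at 0, 15, 30, 60, 90 and 120 min, quenched with MeOH and analysed for parent by fluorescence HPLC peak height. Half-life = ln 2 divided by the slope of a least-squares linear regression of peak height against time.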

Homo sapiens [5] = organism: Homo sapiens; assay: Inhibition of human platelet aggregation induced by ADP after 15 min incubation with platelet rich plasma; assay type: functional; conditions: 0.25 h; procedure, shortened: as §1
Phosphodiesterase 3 = Phosphodiesterase 3 (Homo sapiens, UniProt Q14432+Q13370); assay: Inhibition of human platelet aggregation cAMP PDE in vitro; assay type: functional
Procedure, shortened: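 Human platelet cAMP PDE assay run as in an earlier protocol, except that the [3H]adenosine product was resolved on DEAE Sephadex. Values are means of duplicate (deviation under 50% of mean) or triplicate determinations.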

Structure (SMILES) | solubility [1] | IC50 (Homo sapiens [2]) | metabolised at 2 h, 10 ug/ml [3] | half-life [4] | IC50 (Homo sapiens [5]) | IC50 (Phosphodiesterase 3)
CCOC(=O)N1CCC(S(=O)(=O)CCCOc2ccc3[nH]c4nc(O)nc-4cc3c2)CC1 | < 1000 µg/mL | 650 nM |  |  |  | 
CCOC(=O)N1CCC(n2nnnc2CCCCOc2ccc3[nH]c4nc(O)nc-4cc3c2)CC1 | < 1000 µg/mL | 100 nM |  |  |  | 
CCOC(=O)N1CCC(S(=O)(=O)CCCCOc2ccc3[nH]c4nc(O)nc-4cc3c2)CC1 | < 1000 µg/mL | 410 nM |  |  |  | 
CCOC(=O)N1CCC(n2nnnc2CCCOc2ccc3[nH]c4nc(O)nc-4cc3c2)CC1 | < 1000 µg/mL | 420 nM |  |  |  | 
Cl.O=C(NCCCOc1ccc2[nH]c3nc(O)nc-3cc2c1)N1CCN(CC2CCCCCC2)CC1 | 2000 µg/mL | 54 nM |  |  |  | 
Cl.O=S(=O)(CCCCOc1ccc2[nH]c3nc(O)nc-3cc2c1)C1CCN(CC2CCCCC2)CC1 | 2000 µg/mL | 30 nM |  |  |  | 
Cl.O=C(NCCCOc1ccc2[nH]c3nc(O)nc-3cc2c1)N1CCN(CC2CCCC2)CC1 | 700 µg/mL | 94 nM |  |  |  | 
Cl.O=S(=O)(CCCOc1ccc2[nH]c3nc(O)nc-3cc2c1)C1CCN(CC2CCCCO2)CC1 (stereo not given) | > 10000 µg/mL | 34 nM |  |  |  | 
Cl.O=S(=O)(CCCOc1ccc2[nH]c3nc(O)nc-3cc2c1)C1CCN(CC2CCCCC2)CC1 | > 10000 µg/mL | 30 nM | 15.2% | 7.55 h | 8.4 nM | 1.13 nM
Cl.Oc1nc2cc3cc(OCCCc4nnnn4C4CCN(CC5CCCC5)CC4)ccc3[nH]c-2n1 | 3000 µg/mL | 9 nM |  |  |  | 
Cl.O=S(=O)(CCCOc1ccc2[nH]c3nc(O)nc-3cc2c1)C1CCN(CCc2ccccc2)CC1 | < 5000 µg/mL | 130 nM |  |  |  | 
Cl.O=S(=O)(CCCOc1ccc2[nH]c3nc(O)nc-3cc2c1)C1CCN(Cc2cccc(C(F)(F)F)c2)CC1 | < 5000 µg/mL | 38 nM |  |  |  | 
Cl.O=S(=O)(CCCCOc1ccc2[nH]c3nc(O)nc-3cc2c1)C1CCN(Cc2ccc(F)cc2)CC1 | 2000 µg/mL | 67 nM |  |  |  | 
Cl.Oc1nc2cc3cc(OCCCc4nnnn4C4CCN(CC5CCCCCC5)CC4)ccc3[nH]c-2n1 | 1000 µg/mL | 17 nM |  |  |  | 
Cl.O=S(=O)(CCCOc1ccc2[nH]c3nc(O)nc-3cc2c1)N1CCN(CCc2ccccc2)CC1 | < 10000 µg/mL | 1040 nM |  |  |  | 
Cl.Oc1nc2cc3cc(OCCCCc4nnnn4C4CCN(Cc5ccccc5)CC4)ccc3[nH]c-2n1 | > 5000 µg/mL | 31 nM |  |  |  | 
CCC(CC)CN1CCC(n2nnnc2CCCCOc2ccc3[nH]c4nc(O)nc-4cc3c2)CC1.Cl | > 5000 µg/mL | 12 nM |  |  |  | 
Cl.Oc1nc2cc3cc(OCCCCc4nnnn4C4CCN(Cc5ccc(F)cc5)CC4)ccc3[nH]c-2n1 | > 5000 µg/mL | 51 nM |  |  |  | 
CCCC(CCC)CN1CCC(n2nnnc2CCCOc2ccc3[nH]c4nc(O)nc-4cc3c2)CC1.Cl | 2000 µg/mL | 82 nM |  |  |  | 
CC(C)CN1CCC(n2nnnc2CCCCOc2ccc3[nH]c4nc(O)nc-4cc3c2)CC1.Cl | > 10000 µg/mL | 9 nM |  |  |  | 

Structure (SMILES) | solubility [1] | IC50 (Homo sapiens [2]) | metabolised at 2 h, 10 ug/ml [3] | half-life [4] | IC50 (Homo sapiens [5]) | IC50 (Phosphodiesterase 3)
Cl.O=S(=O)(CCCOc1ccc2[nH]c3nc(O)nc-3cc2c1)C1CCN(CCC2CCCCC2)CC1 | < 5000 µg/mL | 48 nM |  |  |  | 
Cl.Oc1nc2cc3cc(OCCCCc4nnnn4C4CCNCC4)ccc3[nH]c-2n1 | 5000 µg/mL | 5330 nM |  |  |  | 
Cl.Oc1nc2cc3cc(OCCCc4nnnn4C4CCNCC4)ccc3[nH]c-2n1 | > 20000 µg/mL | 11600 nM |  |  |  | 
CCC(CC)CN1CCC(S(=O)(=O)CCCCOc2ccc3[nH]c4nc(O)nc-4cc3c2)CC1.Cl | 5000 µg/mL | 21 nM |  |  |  | 
Cl.Oc1nc2cc3cc(OCCCc4nnnn4C4CCN(CCc5ccccc5)CC4)ccc3[nH]c-2n1 | < 5000 µg/mL | 83 nM |  |  |  | 
Cl.O=C(NCCCOc1ccc2[nH]c3nc(O)nc-3cc2c1)N1CCN(CCC2CCCCC2)CC1 | 500 µg/mL | 72 nM |  |  |  | 
Cl.O=C(NCCCOc1ccc2[nH]c3nc(O)nc-3cc2c1)N1CCN(Cc2cccs2)CC1 | > 10000 µg/mL | 160 nM |  |  |  | 
Cl.Oc1nc2cc3cc(OCCCCc4nnnn4C4CCN(CC5CCCCC5)CC4)ccc3[nH]c-2n1 | > 5000 µg/mL | 20 nM |  |  |  | 
Cl.O=C(NCCCOc1ccc2[nH]c3nc(O)nc-3cc2c1)N1CCN(c2ncccn2)CC1 | 100 µg/mL | 320 nM |  |  |  | 
Cl.O=C(NCCCOc1ccc2[nH]c3nc(O)nc-3cc2c1)N1CCN(Cc2ccc(F)cc2)CC1 | > 20000 µg/mL | 350 nM | 70% | 1.08 h | 50 nM | 2.78 nM
Cl.O=C(NCCCOc1ccc2[nH]c3nc(O)nc-3cc2c1)N1CCN(CC2CCCCO2)CC1 (stereo not given) | > 20000 µg/mL | 160 nM |  |  |  | 
Cl.O=C(NCCCOc1ccc2[nH]c3nc(O)nc-3cc2c1)N1CCN(CCc2ccccc2)CC1 | 250 µg/mL | 300 nM |  |  |  | 
Cl.O=C(NCCCOc1ccc2[nH]c3nc(O)nc-3cc2c1)N1CCN(Cc2ccsc2)CC1 | 3000 µg/mL | 280 nM |  |  |  | 
CCC(CC)CN1CCN(C(=O)NCCCOc2ccc3[nH]c4nc(O)nc-4cc3c2)CC1.Cl | > 20000 µg/mL | 42 nM | 37.3% | 2.68 h | 7 nM | 1.25 nM
Cl.O=C(NCCCOc1ccc2[nH]c3nc(O)nc-3cc2c1)N1CCNCC1 | > 20000 µg/mL | 8150 nM |  |  |  | 
Cl.O=S(=O)(CCCOc1ccc2[nH]c3nc(O)nc-3cc2c1)N1CCN(CCC2CCCCC2)CC1 | < 5000 µg/mL | 2040 nM |  |  |  | 
Cl.O=C(NCCCOc1ccc2[nH]c3nc(O)nc-3cc2c1)N1CCN(c2ccccn2)CC1 | 500 µg/mL | 690 nM |  |  |  | 
Cl.O=S(=O)(CCCOc1ccc2[nH]c3nc(O)nc-3cc2c1)C1CCNCC1 | > 10000 µg/mL | > 66000 nM |  |  |  | 
CCC(CC)CN1CCN(S(=O)(=O)CCCOc2ccc3[nH]c4nc(O)nc-4cc3c2)CC1.Cl | > 10000 µg/mL | 160 nM | 38.8% | 2.87 h | 40 nM | 5.14 nM
Cl.O=S(=O)(CCCOc1ccc2[nH]c3nc(O)nc-3cc2c1)N1CCN(CC2CCCCC2)CC1 | > 20000 µg/mL | 110 nM | 49.4% | 2.02 h | 60 nM | 2.56 nM

Structure (SMILES) | solubility [1] | IC50 (Homo sapiens [2]) | metabolised at 2 h, 10 ug/ml [3] | half-life [4] | IC50 (Homo sapiens [5]) | IC50 (Phosphodiesterase 3)
Cl.O=S(=O)(CCCCOc1ccc2[nH]c3nc(O)nc-3cc2c1)C1CCNCC1 | > 10000 µg/mL | 14800 nM |  |  |  | 
CCCC(CCC)CN1CCN(C(=O)NCCCOc2ccc3[nH]c4nc(O)nc-4cc3c2)CC1.Cl | 500 µg/mL | 130 nM |  |  |  | 
Cl.O=C(NCCCOc1ccc2[nH]c3nc(O)nc-3cc2c1)N1CCC(N2CCCCC2)CC1 | > 20000 µg/mL | 9860 nM |  |  |  | 
Cl.O=S(=O)(CCCOc1ccc2[nH]c3nc(O)nc-3cc2c1)N1CCN(c2nc3ccccc3o2)CC1 | > 20000 µg/mL | 2410 nM |  |  |  | 
CC(C)CN1CCN(C(=O)NCCCOc2ccc3[nH]c4nc(O)nc-4cc3c2)CC1.Cl | > 20000 µg/mL | 180 nM |  |  |  | 
Cl.O=S(=O)(CCCOc1ccc2[nH]c3nc(O)nc-3cc2c1)N1CCN(c2nc3ccccc3s2)CC1 | 1000 µg/mL | 4880 nM |  |  |  | 
COc1ccc(CN2CCN(S(=O)(=O)CCCOc3ccc4[nH]c5nc(O)nc-5cc4c3)CC2)cc1.Cl | > 20000 µg/mL | 460 nM |  |  |  | 
CC(C)CN1CCC(n2nnnc2CCCOc2ccc3[nH]c4nc(O)nc-4cc3c2)CC1.Cl | > 10000 µg/mL | 9.4 nM |  |  |  | 
CCCC(CCC)CN1CCC(S(=O)(=O)CCCOc2ccc3[nH]c4nc(O)nc-4cc3c2)CC1.Cl | 1000 µg/mL | 230 nM |  |  |  | 
Cl.Oc1nc2cc3cc(OCCCc4nnnn4C4CCN(CC5CCCCO5)CC4)ccc3[nH]c-2n1 (stereo not given) | > 10000 µg/mL | 71 nM |  |  |  | 
Cl.O=C(NCCCOc1ccc2[nH]c3nc(O)nc-3cc2c1)N1CCN(Cc2ccccc2)CC1 | > 20000 µg/mL | 310 nM | 46.8% | 2.17 h | 50 nM | 1.11 nM
Cl.O=S(=O)(CCCCOc1ccc2[nH]c3nc(O)nc-3cc2c1)C1CCN(Cc2ccccc2)CC1 | 5000 µg/mL | 42 nM |  |  |  | 
CC(C)CN1CCC(S(=O)(=O)CCCOc2ccc3[nH]c4nc(O)nc-4cc3c2)CC1.Cl | > 10000 µg/mL | 27 nM |  |  |  | 
Cl.O=S(=O)(CCCOc1ccc2[nH]c3nc(O)nc-3cc2c1)N1CCN(Cc2cccc(C(F)(F)F)c2)CC1 | 2000 µg/mL | 320 nM |  |  |  | 
Cl.O=S(=O)(CCCOc1ccc2[nH]c3nc(O)nc-3cc2c1)N1CCNCC1 | > 20000 µg/mL | 15500 nM |  |  |  | 
Cl.Cl.O=C(NCCCOc1ccc2[nH]c3nc(O)nc-3cc2c1)N1CCN(Cc2ccc(Cl)cc2)CC1 | 200 µg/mL | 290 nM |  |  |  | 
Cl.Cl.O=S(=O)(CCCOc1ccc2[nH]c3nc(O)nc-3cc2c1)N1CCN(Cc2ccc(Cl)cc2)CC1 | > 20000 µg/mL | 530 nM |  |  |  | 
O=CN1CCN(S(=O)(=O)CCCOc2ccc3[nH]c4nc(O)nc-4cc3c2)CC1 | < 1000 µg/mL | 13000 nM |  |  |  | 
